Test results reported in ChEMBL document CHEMBL5370658, “Development of First-in-Class Dual Sirt2/HDAC6 Inhibitors as Molecular Tools for Dual Inhibition of Tubulin Deacetylation” (J Med Chem, 2023).
Activity calls are given as the source filed them. The calls are words filed in the database; no cut-off is given here.

Columns and labels:
[1] = biological target: Histone deacetylase 4 (Homo sapiens) (UniProt P56524); experiment: Inhibition of HDAC4 (unknown origin) using Abz-SRGGK(STFA)FRR-NH2 as substrate at 6 to 20000 nM preincubated for 5 mins followed by substrate addition and measured every 30 secs for 30 mins by continuous fluorescence based assay; conditions: dose 6-20000 nM, time 35.0 min
Sequence of Histone deacetylase 4 (Homo sapiens) (P56524 whole entry): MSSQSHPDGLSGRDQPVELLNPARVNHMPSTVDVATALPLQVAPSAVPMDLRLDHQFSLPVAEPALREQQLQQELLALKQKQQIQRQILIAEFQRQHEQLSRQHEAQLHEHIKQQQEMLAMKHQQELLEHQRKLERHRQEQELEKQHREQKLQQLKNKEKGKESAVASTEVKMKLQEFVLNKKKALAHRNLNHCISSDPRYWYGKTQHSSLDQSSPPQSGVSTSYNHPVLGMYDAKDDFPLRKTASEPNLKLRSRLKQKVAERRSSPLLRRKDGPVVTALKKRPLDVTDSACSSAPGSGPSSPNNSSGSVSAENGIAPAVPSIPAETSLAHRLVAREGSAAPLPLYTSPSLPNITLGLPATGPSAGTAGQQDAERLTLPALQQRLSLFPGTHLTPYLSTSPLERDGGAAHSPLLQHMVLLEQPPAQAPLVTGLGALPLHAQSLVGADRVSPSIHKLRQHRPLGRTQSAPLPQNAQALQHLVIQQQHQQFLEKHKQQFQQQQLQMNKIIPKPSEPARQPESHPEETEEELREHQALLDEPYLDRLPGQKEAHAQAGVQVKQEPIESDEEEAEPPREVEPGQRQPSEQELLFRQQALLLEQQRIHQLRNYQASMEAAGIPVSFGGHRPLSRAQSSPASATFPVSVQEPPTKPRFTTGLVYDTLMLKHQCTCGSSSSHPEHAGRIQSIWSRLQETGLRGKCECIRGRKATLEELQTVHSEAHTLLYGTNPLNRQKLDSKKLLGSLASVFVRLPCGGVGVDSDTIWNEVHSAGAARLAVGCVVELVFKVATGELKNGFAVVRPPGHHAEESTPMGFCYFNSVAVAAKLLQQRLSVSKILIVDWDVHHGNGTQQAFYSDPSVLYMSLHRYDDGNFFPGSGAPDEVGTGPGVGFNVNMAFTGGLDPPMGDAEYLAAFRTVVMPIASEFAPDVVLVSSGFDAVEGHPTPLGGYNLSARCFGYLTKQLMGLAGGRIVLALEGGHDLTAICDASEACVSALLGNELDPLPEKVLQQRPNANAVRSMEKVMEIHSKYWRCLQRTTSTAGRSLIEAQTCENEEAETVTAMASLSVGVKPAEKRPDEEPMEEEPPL
Method in brief: (§1)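 Continuous fluorescence assay in 20 mM HEPES pH 7.4, 140 mM NaCl, 10 mM KCl, 1 mM TCEP, 0.2 mg/mL BSA, 3% DMSO final. Enzyme (HDAC4 5 nM, HDAC5 10 nM, HDAC7 5 nM, HDAC9 20 nM) preincubated with inhibitor at room temperature. HDAC10 (5 nM) instead in 20 mM HEPES pH 7.4, 0.5 mg/mL BSA. Initial slope used as activity.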

[2] = biological target: T1, Histone deacetylase 7 (Homo sapiens) (UniProt Q8WUI4); experiment: Inhibition of HDAC7 (unknown origin) using Abz-SRGGK(STFA)FRR-NH2 as substrate at 6 to 20000 nM preincubated for 5 mins followed by substrate addition and measured every 30 secs for 30 mins by continuous fluorescence based assay; conditions: dose 6-20000 nM, time 35.0 min; method in brief: as §1
T1 sequence (whole entry): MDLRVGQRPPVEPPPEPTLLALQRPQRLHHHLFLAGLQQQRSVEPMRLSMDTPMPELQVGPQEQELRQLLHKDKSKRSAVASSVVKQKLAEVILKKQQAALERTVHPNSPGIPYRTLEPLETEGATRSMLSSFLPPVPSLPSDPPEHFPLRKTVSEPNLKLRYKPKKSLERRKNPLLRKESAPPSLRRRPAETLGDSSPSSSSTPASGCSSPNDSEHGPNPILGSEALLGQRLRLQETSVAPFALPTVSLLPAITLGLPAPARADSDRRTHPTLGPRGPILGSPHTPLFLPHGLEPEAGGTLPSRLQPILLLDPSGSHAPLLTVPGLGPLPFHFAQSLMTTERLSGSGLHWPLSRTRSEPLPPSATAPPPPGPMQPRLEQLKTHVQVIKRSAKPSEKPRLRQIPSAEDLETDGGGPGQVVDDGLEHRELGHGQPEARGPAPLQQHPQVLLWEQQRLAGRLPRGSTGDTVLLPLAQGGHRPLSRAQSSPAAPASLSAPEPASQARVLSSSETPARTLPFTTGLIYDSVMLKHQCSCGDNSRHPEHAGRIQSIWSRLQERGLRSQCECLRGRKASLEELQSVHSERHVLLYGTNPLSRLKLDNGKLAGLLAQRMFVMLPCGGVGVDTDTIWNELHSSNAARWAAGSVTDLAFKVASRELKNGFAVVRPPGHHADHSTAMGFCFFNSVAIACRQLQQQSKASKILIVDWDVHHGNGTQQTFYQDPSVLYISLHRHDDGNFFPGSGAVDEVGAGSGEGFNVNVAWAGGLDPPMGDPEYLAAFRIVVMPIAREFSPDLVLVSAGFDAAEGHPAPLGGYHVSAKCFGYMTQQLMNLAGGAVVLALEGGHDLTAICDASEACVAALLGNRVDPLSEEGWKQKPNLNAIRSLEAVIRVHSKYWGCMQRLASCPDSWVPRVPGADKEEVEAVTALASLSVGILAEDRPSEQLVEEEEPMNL

[3] = biological target: T2, Polyamine deacetylase HDAC10 (Homo sapiens) (UniProt Q969S8); experiment: Inhibition of HDAC10 (unknown origin) using Abz-SRGGK(STFA)FRR-NH2 as substrate at 6 to 20000 nM preincubated for 5 mins followed by substrate addition and measured every 30 secs for 30 mins by continuous fluorescence based assay; conditions: dose 6-20000 nM, time 35.0 min; method in brief: as §1
T2 sequence (whole entry): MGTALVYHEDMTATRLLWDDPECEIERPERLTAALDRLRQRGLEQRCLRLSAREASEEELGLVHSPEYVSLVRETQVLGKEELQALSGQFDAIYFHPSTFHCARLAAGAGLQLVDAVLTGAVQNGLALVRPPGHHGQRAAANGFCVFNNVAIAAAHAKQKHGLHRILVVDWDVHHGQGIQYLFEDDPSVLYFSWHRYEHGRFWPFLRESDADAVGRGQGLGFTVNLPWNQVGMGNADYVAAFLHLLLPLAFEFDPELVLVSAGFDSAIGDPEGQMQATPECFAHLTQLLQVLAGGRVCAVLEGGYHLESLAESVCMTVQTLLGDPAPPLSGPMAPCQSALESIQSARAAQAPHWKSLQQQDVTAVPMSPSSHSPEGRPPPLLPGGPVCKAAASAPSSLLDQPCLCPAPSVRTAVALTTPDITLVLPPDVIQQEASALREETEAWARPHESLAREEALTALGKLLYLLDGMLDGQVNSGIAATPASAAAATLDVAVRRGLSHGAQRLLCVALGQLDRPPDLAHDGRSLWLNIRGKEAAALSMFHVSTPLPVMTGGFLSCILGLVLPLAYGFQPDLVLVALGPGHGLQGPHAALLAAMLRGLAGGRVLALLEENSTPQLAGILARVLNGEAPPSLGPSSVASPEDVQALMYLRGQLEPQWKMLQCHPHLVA

HGC-27 = experiment: Cytotoxicity against human HGC-27 cells assessed as reduction in cell viability incubated for 72 hrs by MTS assay; assay type: functional, cell-based
Method in brief: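 Cell viability EC50 from at least two independent experiments, each run in triplicate. Results are compared by t-test.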

Question: What does the source list for CCCCN(Cc1ccc(C(=O)NO)cc1)C(=O)CCCCn1cc(COc2cccc(Cc3cnc(NC(=O)CSc4nc(C)cc(C)n4)s3)c2)nn1?
Answer: inhibition [1]: inactive; inhibition [2]: inactive; inhibition [3]: inactive; Activity (HGC-27): Active
